Measurements published in ChEMBL document CHEMBL1177791, “Discovery of piperidin-4-yl-aminopyrimidines as HIV-1 reverse transcriptase inhibitors. N-benzyl derivatives with broad potency against resistant mutant viruses” (Bioorg Med Chem Lett, 2010).

Assays:
[1] = biological target: Human immunodeficiency virus type 1 reverse transcriptase (Human immunodeficiency virus 1, UniProt Q72547); experiment: Inhibition of wild type HIV1 reverse transcriptase by SPA heteropolymeric assay
Method in brief: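 Recombinant RT, heteropolymeric assay of RNA-dependent DNA polymerase activity with biotinylated primer oligonucleotide and tritiated dNTP substrate; new DNA quantified by capturing biotinylated primer on streptavidin-coated SPA beads; IC50 reported.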

[2] = biological target: Human immunodeficiency virus type 1 reverse transcriptase (Human immunodeficiency virus 1, UniProt Q72547, K103N/Y181C); experiment: Inhibition of HIV1 reverse transcriptase K103N/Y181C double mutant by SPA heteropolymeric assay
Method in brief: (§1)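 Recombinant mutant RT, heteropolymeric assay of RNA-dependent DNA polymerase activity. Uses a biotinylated primer oligonucleotide and tritiated dNTP substrate. Newly synthesized DNA is captured via the biotinylated primer on streptavidin-coated scintillation proximity beads and counted. Reported as IC50.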

[3] = biological target: Human immunodeficiency virus type 1 reverse transcriptase (Human immunodeficiency virus 1, UniProt Q72547, Y188L); experiment: Inhibition of HIV1 reverse transcriptase Y188L mutant by SPA heteropolymeric assay; method in brief: as §1
[4] = tested on: Human immunodeficiency virus 1; experiment: Antiviral activity against HIV1 infected in human MT4 cells assessed as reduction in virus-induced cytopathic effect; format: functional, organism-based; conditions: Human immunodeficiency virus 1, MT4
[5] = tested on: Human immunodeficiency virus 1; experiment: Antiviral activity against HIV1 expressing reverse transcriptase K103N/Y181C double mutant infected in human MT4 cells assessed as reduction in virus-induced cytopathic effect; format: functional, organism-based; conditions: Human immunodeficiency virus 1, MT4
Method in brief: (§2)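 Compound incubated with HIV-1-infected MT4 cells in medium containing 10% fetal bovine serum. Read-out was reduction of viral cytopathic effect on the cells, reported as EC50.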

[6] = tested on: Human immunodeficiency virus 1; experiment: Antiviral activity against HIV1 expressing reverse transcriptase Y188L mutant infected in human MT4 cells assessed as reduction in virus-induced cytopathic effect; format: functional, organism-based; conditions: Human immunodeficiency virus 1, MT4; method in brief: as §2
[7] = tested on: Human immunodeficiency virus 1; experiment: Antiviral activity against wild type HIV1 infected in human MT4 cells assessed as reduction in virus-induced cytopathic effect in presence of 40 % human serum; format: functional, organism-based; conditions: Human immunodeficiency virus 1, MT4
[8] = tested on: Human immunodeficiency virus 1; experiment: Antiviral activity against HIV1 expressing reverse transcriptase K103N/L100I double mutant infected in human MT4 cells assessed as reduction in virus-induced cytopathic effect; format: functional, organism-based; conditions: Human immunodeficiency virus 1, MT4; method in brief: as §2
[9] = tested on: Human immunodeficiency virus 1; experiment: Antiviral activity against HIV1 expressing reverse transcriptase G190A mutant infected in human MT4 cells assessed as reduction in virus-induced cytopathic effect; format: functional, organism-based; conditions: Human immunodeficiency virus 1, MT4; method in brief: as §2
[10] = tested on: Human immunodeficiency virus 1; experiment: Antiviral activity against wild type HIV1 infected in human MT4 cells assessed as reduction in virus-induced cytopathic effect in presence of 10 % fetal bovine serum; format: functional, organism-based; conditions: Human immunodeficiency virus 1, MT4
[11] = tested on: Human immunodeficiency virus 1; experiment: Antiviral activity against HIV1 expressing reverse transcriptase V106A mutant infected in human MT4 cells assessed as reduction in virus-induced cytopathic effect; format: functional, organism-based; conditions: Human immunodeficiency virus 1, MT4; method in brief: as §2

Compound	IC50 [1] [nM]	IC50 [2] [nM]	IC50 [3] [nM]	IC50 [4] [nM]	IC50 [5] [nM]	IC50 [6] [nM]	IC50 [7] [nM]	IC50 [8] [nM]	IC50 [9] [nM]	IC50 [10] [nM]	IC50 [11] [nM]
Cc1cc(C#N)cc(C)c1Oc1nc(NC2CCN(Cc3ccc(S(C)(=O)=O)cc3)CC2)ncc1Br	28	14	28	5.2	35.7	< 1.2	–	–	–	–	–
Cc1cc(C#N)cc(C)c1Oc1ccnc(NC2CCN(Cc3ccc(S(N)(=O)=O)cc3Cl)CC2)n1	84	25	105	4.4	21.4	1.4	–	–	–	–	–
Cc1cc(C#N)cc(C)c1Oc1nc(Nc2ccc(C#N)cc2)nc(N)c1Br [ETRAVIRINE]	–	–	–	–	–	3.1	25.9	9.5	1.1	–	–
Cc1cc(C#N)cc(C)c1Oc1ccnc(NCCC(=O)Nc2ccc(S(N)(=O)=O)cc2Cl)n1	900	> 1000	> 10000	–	–	–	–	–	–	–	–
Cc1cc(C#N)cc(C)c1Oc1nc(NC2CCN(Cc3ccc(C#N)cc3Cl)CC2)ncc1Br	146	159	–	17.6	67.4	11.6	–	–	–	–	–
Cc1cc(C#N)cc(C)c1Oc1ccnc(NC2CCN(Cc3ccc(S(C)(=O)=O)cc3Cl)CC2)n1	22	30	263	24.6	67.2	46.5	–	–	–	–	–
Cc1cc(C#N)cc(C)c1Oc1nc(NC2CCN(c3ccccc3)C2)ncc1Br (centres undefined)	67	> 1000	718	–	–	–	–	–	–	–	–
Cc1cc(C#N)cc(C)c1Oc1nc(NC2CCN(Cc3ccc(Cl)cc3)CC2)ncc1Br	152	129	793	–	–	–	–	–	–	–	–
Cc1cc(C#N)cc(C)c1Oc1nc(NC2CCN(Cc3ccc(C#N)cc3)CC2)ncc1Br	21	18	41	–	–	–	–	–	–	–	–
Cc1cc(C#N)cc(C)c1Oc1nc(NC2CCN(Cc3ccccc3)CC2)ncc1Br	19	15	70	6.5	> 100	9.1	–	–	–	–	–
Cc1cc(C#N)cc(C)c1Oc1nc(NC2CCN(Cc3ccccc3C#N)CC2)ncc1Br	29	62	43	–	–	–	–	–	–	–	–
Cc1cc(C#N)cc(C)c1Oc1nc(NC2CCN(Cc3cccc(Cl)c3)CC2)ncc1Br	241	229	–	–	–	–	–	–	–	–	–
Cc1cc(C#N)cc(C)c1Oc1ccnc(NC2CCN(Cc3ccccc3)CC2)n1	87	216	372	3.3	> 100	43.6	–	–	–	–	–
Cc1cc(C#N)cc(C)c1Oc1nc(NC2CCN(Cc3ccc(S(N)(=O)=O)cc3Cl)CC2)ncc1Br	90	21	208	9.9	18.9	3.2	61.5	9.1	6	9.9	2.3
Cc1cc(C#N)cc(C)c1Oc1nc(NC2CCN(c3ccccc3)CC2)ncc1Br	192	112	334	–	–	–	–	–	–	–	–
Cc1cc(C#N)cc(C)c1Oc1nc(NC2CCN(Cc3cccc(C#N)c3)CC2)ncc1Br	23	27	37	–	–	–	–	–	–	–	–
Cc1cc(C#N)cc(C)c1Oc1nc(NC2CCN(Cc3ccc(S(C)(=O)=O)cc3Cl)CC2)ncc1Br	45	28	216	6.1	7.3	2.8	48.7	5.9	1.8	6.1	2
Cc1cc(C#N)cc(C)c1Oc1ccnc(NC2CCN(Cc3ccc(S(C)(=O)=O)cc3)CC2)n1	34	50	72	–	20.2	16.9	–	–	–	–	–
O=C1Nc2ccc(Cl)cc2[C@@](C#CC2CC2)(C(F)(F)F)O1 [EFAVIRENZ]	–	–	–	–	–	> 1000	–	> 500	6	–	5.7
Cc1cc(C#N)cc(C)c1Oc1nc(NC2CCN(Cc3ccc(C(N)=O)cc3Cl)CC2)ncc1Br	131	69	519	41.5	52.7	30.2	–	–	–	–	–
Cc1cc(C#N)cc(C)c1Oc1nc(NC2CCN(Cc3ccc(C(=O)O)cc3Cl)CC2)ncc1Br	32	28	86	3.9	74.2	–	–	–	–	–	–
